Bioassay records as filed in PubChem.
Bfl-1 Bim block = disrupts Bim binding to human Bfl-1; inhibition, % at 10 µM; Q16548; 190,000 compounds, 0.12% hits; AID 1008; Bead-based flow cytometry, Bim-Bfl-1 binding inhibition;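 further: 0% = wells without compound plus tracer and 100% = blocker peptide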
Target sequence (Q16548 whole entry, looked up): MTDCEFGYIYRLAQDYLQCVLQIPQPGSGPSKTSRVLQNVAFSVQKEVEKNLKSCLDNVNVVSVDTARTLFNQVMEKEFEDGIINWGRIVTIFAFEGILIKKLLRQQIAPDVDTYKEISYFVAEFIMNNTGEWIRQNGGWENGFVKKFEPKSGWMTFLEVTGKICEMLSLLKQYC
Bcl-2 Bim block = human Bim-Bcl-2 interaction inhibition | 190,000 compounds, 0.06% hits | P10415 | inhibition, % at 10 µM | Bead-based flow cytometry, Bim peptide-Bcl-2 binding | AID 950; in the data active means inhibition above about 40%;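 further: 0% = no compound wells with probe peptide and 100% = reference peptide inhibitor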
Bcl-B Bim block = disrupts Bim peptide binding to human Bcl-B | bead-based flow cytometry | 190,000 compounds, 0.073% hits | inhibition, % at 10 µM | Q9HD36;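 further: 0% = tracer peptide without compound and 100% = reference inhibitor peptide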
Bim-Bcl-W = disrupts Bim peptide binding to human Bcl-W; bead-based flow cytometry; inhibition, % at 10 µM; 190,000 compounds, 0.02% hits; Q92843;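 further: 0% = bound tracer without compound and 100% = peptide blocker; higher means less fluorescent Bim peptide bound to Bcl-W beads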
Calb biofilm kill = mixtures killing C. albicans biofilm; C. albicans biofilm persisters + clotrimazole, fluorescence viability; primary screen in compound mixtures of four per well; AID 1242; 120,000 compounds, 0.02% hits; inhibition, % at 7.6 µM;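 active means inhibition above 30.3% in the primary screen of four-compound pools, then above 30% when the compound was retested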;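 further: compounds exposed to preformed 24 h biofilms for 48 h; 0% = untreated biofilm control and 100% = clotrimazole plus chlorhexidine kill blank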
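Incubation: 24 h biofilm formation, then 48 h compound exposure, 37 °C | Material: C. albicans biofilms | Buffer or medium: RPMI/MOPS medium, pH 7.0 | Measured by: 2-h Alamar Blue fluorescence, 535/590 nm excitation/emission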
Bim-Bcl-XL = inhibitors of Bim-Bcl-XL interaction, human; Bim peptide-Bcl-XL binding, bead flow cytometry, fluorescence; 190,000 compounds, 0.04% hits; AID 1007; inhibition, % at 10 µM
Target sequence (Q07817 whole entry, looked up): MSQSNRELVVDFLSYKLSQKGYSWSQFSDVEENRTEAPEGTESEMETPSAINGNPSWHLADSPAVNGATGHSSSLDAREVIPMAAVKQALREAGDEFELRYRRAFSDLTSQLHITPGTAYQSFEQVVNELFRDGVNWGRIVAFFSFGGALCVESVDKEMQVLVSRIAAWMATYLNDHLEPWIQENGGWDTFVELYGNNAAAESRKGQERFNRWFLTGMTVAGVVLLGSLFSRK
Numbers without * were called inactive; x = not tested or not shown. A selection: hits, their analogues and other compounds. The true share with any hit is near 0.19%. Unless noted, no stated cut-off is given here; in the data, active means inhibition above about 40%.

SMILES	Bfl-1 Bim block	Bcl-2 Bim block	Bcl-B Bim block	Bim-Bcl-W	Calb biofilm kill	Bim-Bcl-XL
Cc1nonc1NC(=O)CSc1nnc(-c2ccoc2C)n1C	44*	33	23	24	x	43*
Nc1c(C(=O)NC2CC2)sc2nc3c(c(-c4ccco4)c12)CC/C3=C/c1ccco1	56*	43*	34	34	15	29
O=C(C1CCC(Cn2c(=S)[nH]c3ccccc3c2=O)CC1)N1CCN(c2ccccn2)CC1 (stereo unspecified)	13	37	52*	7	12	7
CCOc1cc(S(=O)(=O)Nc2ccc(Cl)cn2)ccc1F	-12	-5	-6	0	x	-10
O=C(COC(=O)c1c(F)cccc1F)c1ccc[nH]1	x	x	x	x	13	x
Cc1ccccc1OCC(O)Cn1c(=N)n(Cc2ccccc2)c2ccccc21 (stereo unspecified)	x	x	x	x	30*	x
CNC(=S)N/N=C/C1=CCC2CC1C2(C)C (stereo unspecified)	52*	69*	65*	13	12	2
CC(C)(C)C1CCC(=NNC(=O)c2cc3c(s2)CCCC3)CC1 (stereo unspecified)	44*	29	26	41*	12	43*
CCN1C(=O)/C(=C2/C=CC=CN2C)SC1=S	-13	-8	-5	0	x	-18
CCOC(=O)C1=C(CC)Nc2ccccc2N=C1NC(=O)c1ccc(S(=O)(=O)N2CCOCC2)cc1	57*	78*	75*	0	9	4
COc1ccc(NC(=O)/C(Cl)=C(/Cl)S(=O)Cc2ccc(Cl)cc2)cn1 (stereo unspecified)	40*	7	-11	3	8	0
O=C(NCc1ccco1)C1CC2CCC1C2 (stereo unspecified)	2	1	2	4	x	47*
COc1ccc(CN(C)CC(=O)NC(C)c2ccccc2)c(OC)c1 (stereo unspecified)	56*	62*	60*	39	11	30
O=C(NC1(N2CCOCC2)CC1)c1ccc(Cl)cc1	x	x	x	x	3	x
C#CCn1cc(C=C2C(=O)c3ccccc3C2=O)c2ccccc21	39	58*	71*	39	-14	24
COc1ccc2nc(SCC(=O)Nc3ccc4sc(C)nc4c3)c(C#N)cc2c1	0	-4	0	-5	x	-2
COc1ccc(S(=O)(=O)NCCOc2cccc3cccnc23)cc1OC	44*	76*	65*	0	12	3
CCOC(=O)c1c(NC(=O)COc2ncnc3ccccc23)sc(C(C)=O)c1C	-3	-4	-5	-6	14	-4
COc1ccccc1N1CCN(c2ccc([N+](=O)[O-])cc2Cl)CC1	-5	-8	-8	-5	13	-8
CCC(=O)Nc1ccccc1C(=O)OCC(=O)c1cccc2ccccc12	0	1	-1	0	x	1
CCN(CC)CCN(C(=O)c1ccc(N2C(=O)CCC2=O)cc1)c1nc2cc3c(cc2s1)OCCO3	32	43*	36	4	13	1
COc1ccc(COC(=O)NNC(=O)c2ccccc2Cl)cc1	66*	83*	83*	25	x	18
Cc1noc(NS(=O)(=O)c2ccc(N/C=C\C(=O)c3ccc(Br)cc3)cc2)c1C	-8	0	-1	0	20	-3
CCN1CCN(C(=O)C(C)Nc2cc(Cl)c(OC)cc2OC)CC1 (stereo unspecified)	0	-3	-5	1	9	0
COc1ccc(NC(=O)C(Cl)=C(Cl)Cl)cn1	4	1	4	1	10	0
SMILES	Bfl-1 Bim block	Bcl-2 Bim block	Bcl-B Bim block	Bim-Bcl-W	Calb biofilm kill	Bim-Bcl-XL
Fc1ccc(C2=Nc3cccc4cccc(c34)N2)cc1	49*	21	0	37	22	10
Cc1ccc(-c2cc(-c3ccc(Cl)cc3)c(C#N)c(N)n2)o1	24	1	1	1	x	3
COc1ccc(NC(=O)CN2CCC(n3c(C)nc4cc(F)ccc43)CC2)c(OC)c1	-2	-4	-4	-4	x	-3
C=CCNC(=S)NNC(=O)Cn1c(-c2ccccc2)cc(=O)n2ncnc12	x	x	x	x	22	x
O=C(CNC(=O)c1cccs1)NCC(=O)OCc1ccccc1Br	3	-4	-4	-4	19	-1
CCN1/C(=C/c2ccc3cc(C)cc(C)c3[n+]2CC)Sc2cc(C)ccc21	45*	37	-59	15	12	29
